Measured values reported in ChEMBL document CHEMBL1146275, “5-HT2C antagonists based on fused heterotricyclic templates: design, synthesis and biological evaluation” (Bioorg Med Chem Lett, 2007).
The source made the active and inactive calls. The calls are words filed in the database; no cut-off is given here.

How the values were obtained:
[1] = biological target: T1, 5-hydroxytryptamine receptor 2B (Homo sapiens, UniProt P41595); test: Agonist activity at human 5HT2B receptor expressed in HEK293 cells by measuring intracellular calcium mobilization upto 10 uM; assay type: functional, cell-based
T1 sequence (P41595 whole entry): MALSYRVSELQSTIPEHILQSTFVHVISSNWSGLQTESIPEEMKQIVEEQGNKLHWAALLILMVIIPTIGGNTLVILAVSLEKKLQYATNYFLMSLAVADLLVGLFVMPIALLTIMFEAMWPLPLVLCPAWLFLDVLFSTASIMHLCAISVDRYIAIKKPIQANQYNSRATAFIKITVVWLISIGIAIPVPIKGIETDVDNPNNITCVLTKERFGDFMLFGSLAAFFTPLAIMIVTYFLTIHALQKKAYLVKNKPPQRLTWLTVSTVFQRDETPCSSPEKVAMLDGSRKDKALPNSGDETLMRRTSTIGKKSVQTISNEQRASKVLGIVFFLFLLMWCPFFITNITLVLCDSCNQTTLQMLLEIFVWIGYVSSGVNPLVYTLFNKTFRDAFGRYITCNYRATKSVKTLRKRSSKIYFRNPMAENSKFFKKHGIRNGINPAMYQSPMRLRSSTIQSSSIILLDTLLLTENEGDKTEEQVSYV

[2] = biological target: T2, 5-hydroxytryptamine receptor 2C (Homo sapiens) (UniProt P28335); test: Agonist activity at human 5HT2C receptor expressed in HEK293 cells by measuring intracellular calcium mobilization upto 10 uM; assay type: functional, cell-based
T2 sequence (whole entry): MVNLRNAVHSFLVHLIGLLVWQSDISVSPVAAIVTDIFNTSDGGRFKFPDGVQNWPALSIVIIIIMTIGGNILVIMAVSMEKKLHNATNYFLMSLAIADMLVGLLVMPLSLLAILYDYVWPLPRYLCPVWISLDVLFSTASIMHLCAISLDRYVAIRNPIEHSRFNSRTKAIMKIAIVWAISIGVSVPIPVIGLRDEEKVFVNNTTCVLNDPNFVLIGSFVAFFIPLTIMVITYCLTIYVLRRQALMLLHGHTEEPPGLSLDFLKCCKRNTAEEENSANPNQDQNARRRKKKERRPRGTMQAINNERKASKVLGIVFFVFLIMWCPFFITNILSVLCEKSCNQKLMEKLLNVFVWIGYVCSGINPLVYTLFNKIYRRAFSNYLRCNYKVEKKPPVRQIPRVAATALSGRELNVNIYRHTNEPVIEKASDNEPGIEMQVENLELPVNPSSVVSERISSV

[3] = biological target: T3, 5-hydroxytryptamine receptor 2A (Homo sapiens, UniProt P28223); test: Displacement of [3H]ketanserin from human 5HT2A receptor expressed in HEK293 cells; assay type: cell-based
T3 sequence (P28223 whole entry): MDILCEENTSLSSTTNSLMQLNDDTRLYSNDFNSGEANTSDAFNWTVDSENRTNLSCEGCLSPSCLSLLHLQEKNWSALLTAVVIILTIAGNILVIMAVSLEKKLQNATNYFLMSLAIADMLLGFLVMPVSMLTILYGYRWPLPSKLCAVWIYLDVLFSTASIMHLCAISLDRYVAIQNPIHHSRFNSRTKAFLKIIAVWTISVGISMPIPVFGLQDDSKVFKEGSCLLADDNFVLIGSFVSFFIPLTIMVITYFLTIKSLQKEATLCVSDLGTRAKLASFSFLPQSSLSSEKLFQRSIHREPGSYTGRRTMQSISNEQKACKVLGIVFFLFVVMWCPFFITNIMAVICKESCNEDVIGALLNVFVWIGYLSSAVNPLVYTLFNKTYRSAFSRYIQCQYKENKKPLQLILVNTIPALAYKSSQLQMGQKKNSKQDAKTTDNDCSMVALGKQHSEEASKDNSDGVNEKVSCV

[4] = biological target: T3, 5-hydroxytryptamine receptor 2A; test: Agonist activity at human 5HT2A receptor expressed in HEK293 cells by measuring intracellular calcium mobilization upto 10 uM; assay type: functional, cell-based
[5] = biological target: T4, 5-hydroxytryptamine receptor 2C (Homo sapiens, UniProt P28335); test: Displacement of [3H]mesulergine from human 5HT2C receptor expressed in HEK293 cells; assay type: cell-based
T4 sequence (P28335 whole entry): T2 sequence (whole entry)

[6] = biological target: T1, 5-hydroxytryptamine receptor 2B; test: Displacement of [3H]5-HT from human 5HT2B receptor expressed in HEK293 cells; assay type: cell-based
[7] = Clearance in rat blood; assay type: ADME, organism-based; conditions: whole blood
Outline: (§1)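 Male rats (n = 3) received a 1 mg free base/kg iv bolus (2 mL/kg) of a 0.5 mg free base/mL solution in 25% (v/v) aqueous PEG400 containing 5% (v/v) DMSO. Brain penetration was assessed at 1 h.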

[8] = Bioavailability in rat at 3 mg/kg, po; assay type: ADME, organism-based; conditions: in vivo
Outline: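 Oral dosing was 3 mg free base/kg by gavage (5 mL/kg) to male rats (n = 3), from 0.6 mg free base/mL in 0.5% w/v Methocel with 5% DMSO. The iv reference arm was 1 mg free base/kg as a bolus (2 mL/kg) in 25% (v/v) aqueous PEG400 with 5% (v/v) DMSO, n = 3.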

[9] = biological target: T2, 5-hydroxytryptamine receptor 2C (Homo sapiens); test: Antagonist activity at human 5HT2C receptor expressed in HEK293 cells by measuring intracellular calcium mobilization; assay type: functional, cell-based
Outline: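 Antagonism measured as blockade of the 5-HT-evoked response at the human receptor, with affinity expressed as pKb.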

[10] = Ratio of drug level in brain to plasma in rat; assay type: ADME; conditions: brain and plasma; outline: as §1

COc1ccc(N2Cc3sc4ccccc4c3C2=O)cc1OCCN1CCCCC1
Activity [1]: inactive
Activity [2]: inactive
Ki [3]: 398 nM
Activity [4]: inactive
Ki [5]: 3.16 nM
Ki [6]: > 631 nM

COc1ccc(N2Cc3c(c4ccccc4n3C)C2=O)cc1OCCN1CCCCC1.Cl
Activity [1]: inactive
Activity [2]: inactive
clearance [7]: 53 mL/min/kg
Ki [3]: 501 nM
Activity [4]: inactive
bioavailability [8]: 15%
Ki [5]: 6.31 nM
Ki [6]: 200 nM

COc1ccc(N2Cc3sc4ccccc4c3C2=O)cc1OCCN1CCC(C)CC1
Activity [1]: inactive
pKb [9]: 8.7
Activity [2]: inactive
Ki [3]: > 794 nM
Activity [4]: inactive
Ki [5]: 1.58 nM
Ki [6]: 200 nM

COc1ccc(N2Cc3cc4ccccc4cc3C2=O)cc1OCCN1CCCCC1
Activity [1]: inactive
Activity [2]: inactive
Activity [4]: inactive

COc1ccc(N2Cc3c(c4cc(F)ccc4n3C)C2=O)cc1OCCN1CCCCC1
Activity [1]: inactive
Activity [2]: inactive
Activity [4]: inactive

COc1ccc2c(c1)c1c(n2C)CN(c2ccc(OC)c(OCCN3CCC(C)CC3)c2)C1=O
Activity [1]: inactive
Activity [2]: inactive
Activity [4]: inactive

COc1ccc(N2Cc3c(c4ccc(F)cc4n3C)C2=O)cc1OCCN1CCCCC1
Activity [1]: inactive
Activity [2]: inactive
Ki [3]: > 10000 nM
Activity [4]: inactive
Ki [5]: 12.6 nM
Ki [6]: > 10000 nM

COc1ccc2c(c1)c1c(n2C)CN(c2ccc(OC)c(OCCN3CCCCC3)c2)C1=O
Activity [1]: inactive
Activity [2]: inactive
Ki [3]: 1000 nM
Activity [4]: inactive
Ki [5]: 31.6 nM
Ki [6]: 794 nM

COc1ccc(N2Cc3c(c4cc(F)ccc4n3C)C2=O)cc1OCCN1CCC(C)CC1
Activity [1]: inactive
pKb [9]: 8.6
Activity [2]: inactive
Ki [3]: 158 nM
Activity [4]: inactive
Ki [5]: 2.51 nM
Ki [6]: 63.1 nM

COc1ccc(N2Cc3c(c4cccc(F)c4n3C)C2=O)cc1OCCN1CCCCC1
Activity [1]: inactive
Activity [2]: inactive
Activity [4]: inactive

COc1ccc(N2Cc3c(c4cc(Cl)ccc4n3C)C2=O)cc1OCCN1CCC(C)CC1
Activity [1]: inactive
pKb [9]: 8.6
Activity [2]: inactive
clearance [7]: 23 mL/min/kg
Ki [3]: 126 nM
Kp [10]: 1
Activity [4]: inactive
bioavailability [8]: 44%
Ki [5]: 3.16 nM
Ki [6]: 39.8 nM

COc1ccc(N2Cc3c(c4ccc(F)cc4n3C)C2=O)cc1OCCN1CCC(C)CC1
Activity [1]: inactive
pKb [9]: 7.5
Activity [2]: inactive
Ki [3]: 251 nM
Activity [4]: inactive
Ki [5]: 15.8 nM
Ki [6]: 251 nM

COc1ccc(N2Cc3c(c4ccc(Cl)cc4n3C)C2=O)cc1OCCN1CCC(C)CC1
Activity [1]: inactive
Activity [2]: inactive
Ki [3]: 251 nM
Activity [4]: inactive
Ki [5]: 3.98 nM
Ki [6]: 200 nM

COc1ccc(N2Cc3c(c4cc(Cl)c(Cl)cc4n3C)C2=O)cc1OCCN1CCCCC1
Activity [1]: inactive
Activity [2]: inactive
Ki [3]: 501 nM
Activity [4]: inactive
Ki [5]: 6.31 nM
Ki [6]: 200 nM

COc1ccc(N2C(=O)c3c(n(C)c4ccccc34)C2C)cc1OCCN1CCCCC1 (configuration not stated)
Activity [1]: inactive
Activity [2]: inactive
Activity [4]: inactive

COc1ccc(N2Cc3c(c4ccc(Cl)cc4n3C)C2=O)cc1OCCN1CCCCC1
Activity [1]: inactive
Activity [2]: inactive
Ki [3]: 316 nM
Activity [4]: inactive
Ki [5]: 5.01 nM
Ki [6]: 158 nM

COc1ccc(N2Cc3c(c4cc(Cl)ccc4n3C)C2=O)cc1OCCN1CCCCC1
Activity [1]: inactive
Activity [2]: inactive
clearance [7]: 39 mL/min/kg
Ki [3]: 158 nM
Activity [4]: inactive
bioavailability [8]: 21%
Ki [5]: 2.51 nM
Ki [6]: > 1000 nM

COc1ccc(N2Cc3c(c4cc(Cl)c(Cl)cc4n3C)C2=O)cc1OCCN1CCC(C)CC1
Activity [1]: inactive
Activity [2]: inactive
Activity [4]: inactive

COc1ccc(N2Cc3c(c4cccc(F)c4n3C)C2=O)cc1OCCN1CCC(C)CC1
Activity [1]: inactive
Activity [2]: inactive
Ki [3]: 251 nM
Activity [4]: inactive
Ki [5]: 2.51 nM
Ki [6]: 31.6 nM
